# Assay outcomes from PubChem.
# E-sel inducer: induces E-selectin expression in human endothelial cells; P16581; HUVEC E-selectin immunofluorescence imaging; normalized: neutral wells 0, TNF-alpha wells 100; activation, % at 7.58 µM; 0.37% of 260,000 active;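 active = mean E-selectin-positive cell signal at least 10% of the positive control, reached in at least 60% of replicates, without over 20% cell loss; inconclusive = no rule given, readout overlaps actives, possibly toxicity-flagged; inactive = the rest, including those meeting only one limit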
# Target sequence (P16581 whole entry, looked up): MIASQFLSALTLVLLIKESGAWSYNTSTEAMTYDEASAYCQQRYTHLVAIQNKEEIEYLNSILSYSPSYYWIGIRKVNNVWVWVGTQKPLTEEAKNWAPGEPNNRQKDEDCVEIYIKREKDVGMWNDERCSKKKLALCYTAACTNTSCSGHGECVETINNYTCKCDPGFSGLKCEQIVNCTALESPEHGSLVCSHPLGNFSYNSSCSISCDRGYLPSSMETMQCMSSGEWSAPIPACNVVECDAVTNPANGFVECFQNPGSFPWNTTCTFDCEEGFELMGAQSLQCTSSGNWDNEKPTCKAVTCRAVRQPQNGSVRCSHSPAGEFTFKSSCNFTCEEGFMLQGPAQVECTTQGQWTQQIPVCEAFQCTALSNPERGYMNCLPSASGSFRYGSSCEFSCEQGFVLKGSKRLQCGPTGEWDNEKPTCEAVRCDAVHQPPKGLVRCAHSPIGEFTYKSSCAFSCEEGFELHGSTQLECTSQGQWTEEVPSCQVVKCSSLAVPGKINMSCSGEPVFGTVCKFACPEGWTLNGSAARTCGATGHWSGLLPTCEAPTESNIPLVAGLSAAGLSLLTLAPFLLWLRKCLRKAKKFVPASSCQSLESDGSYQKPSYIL
#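 Test system: HUVEC; input: 3,000 HUVEC/well; measured by: immunofluorescence imaging; read-out: % PE-positive cells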
# rRNA inh HTS: selective bacterial rRNA inhibition in E. coli | E. coli WT GFP vs humanized-ribosome RFP mutants, fluorescence, 24 h; stronger effect = lower value; DMSO median 0, no signal -100 | GFP signal change (wild-type ribosome), % (no concentration beside the values) | 1.6% of 350,000 active | AID 720706;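 active = significant combined selectivity score with lowered wild-type GFP, culture density cut under 30%, mutant RFP and density less affected; inactive = any of these conditions unmet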
# LGR2 antag: inhibitors of bursicon-induced Drosophila LGR2 receptor cAMP signaling. HEK293 LGR2, CRE-luciferase, bursicon-stimulated, 4 h. inhibition, % at 9.99 µM. 0.35% of 380,000 active. AID 720647;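 active = drop in luminescence signal, shown as inhibition above about 50% in the replicate tests, limit read from the data, passing the limit was not always enough; inconclusive = probably only some replicates passing the limit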;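 note: agonist challenge used bursicon conditioned medium at about half maximal strength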
# EWS-Fli block: blocks EWS/Fli oncoprotein-driven transcription. inhibition, % at 12.6 µM. A673 NR0B1-luciferase reporter, viability-normalised. 0.67% of 350,000 active;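 active = mean inhibition of at least 50% after viability correction, with every replicate also passing that limit; inconclusive = mean reaches 50% but only one of two replicates passes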;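 note: firefly luciferase signal divided by Alamar Blue viability fluorescence both relative to DMSO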
# Numbers stand for hits; i = inactive; ? = inconclusive; nt = no result shown; ! = a repeat was not active. Rows were chosen to be rich in hits. Some 2.4% of all compounds tested hit in one or more screens of this group.
SMILES,E-sel inducer,rRNA inh HTS,LGR2 antag,EWS-Fli block
Cc1cc(F)ccc1S(=O)(=O)N1CCCCC1CCNC(=O)C(=O)NCc1ccccn1 (stereo unspecified),75.0,i,i,i
COc1cccc(CC(=O)Nc2cccc3ccccc23)c1,i,i,i,i
C[C@@H]1CCCCO[C@H](CN(C)CC2CCCCC2)[C@@H](C)CN([C@H](C)CO)C(=O)c2cc(NC(=O)NC3CCCCC3)ccc2O1,i,i,i,i
C[C@@H]1CN([C@@H](C)CO)C(=O)c2cc(NC(=O)Cc3ccccc3)ccc2O[C@H]1CN(C)Cc1ccc(C(=O)O)cc1,i,i,i,nt
CC(=O)Nc1sc(C)c(C)c1C(=O)OCC(=O)Nc1cc(S(C)(=O)=O)ccc1Cl,nt,i,i,i
COc1ccc(/C=N/Nc2cc(C)nc3c(C)cccc23)cc1,nt,i,i,67
CCOc1ccc(C(=O)/C=C/c2cc(OC)c(OC)c(OC)c2)cc1,i,-19.5,i,i
CCS(=O)(=O)N1Cc2ccccc2CC1C(=O)Nc1nc2ccccc2s1 (stereo unspecified),nt,nt,58,nt
C=CCN=C1NC(CCc2ccccc2)C(C(=O)OC)=C(C)N1Cc1ccccc1C(F)(F)F (stereo unspecified),i,i,i,i
CNC[C@@H]1Oc2cc(C#CC(C)(C)O)ccc2S(=O)(=O)N([C@@H](C)CO)C[C@@H]1C,nt,i,i,i
COc1ccc(NC(=O)N(C)C[C@@H]2Oc3ccc(NC(=O)NC4CCCCC4)cc3C(=O)N([C@@H](C)CO)C[C@H]2C)cc1,i,i,i,i
COc1ccc(S(=O)(=O)Nc2cccc3c2O[C@H](CN(C)CC2CC2)[C@H](C)CN([C@@H](C)CO)C3=O)cc1,i,i,i,i
CC(C)NC(=O)N(C)C[C@H]1Oc2ccc(NC(=O)Cn3cnnn3)cc2CC(=O)N([C@H](C)CO)C[C@@H]1C,i,i,i,i
CSc1cccc2sc(NC(=O)C3=COCCO3)nc12,i,i,i,i
COc1ccc(NC(C)(C)c2nnnn2-c2c(C)cccc2C)cc1,nt,-25.0,i,i
CCCNC(=O)Nc1ccc2c(c1)C(=O)N(C)C[C@@H](OC)[C@@H](C)CN(CCC(F)(F)F)[C@@H](C)CO2,i,i,i,i
CCC(=O)N1CC2(C1)CN(C(=O)NC1CCCC1)[C@@H](CO)c1c2c2ccc(OC)cc2n1C,nt,i,nt,nt
CC(C)=C(c1ccc(Cl)cc1)c1c(N)ncnc1N,i,-21,i,i
Nc1nc(N)nc(-c2ccc(Oc3ccccc3)cc2)n1,nt,-34,i,i
Cc1ccc(S(=O)(=O)N(C)C[C@@H]2Oc3ccc(NC(=O)Cc4cn(C)c5ccccc45)cc3CC(=O)N([C@H](C)CO)C[C@H]2C)cc1,i,i,i,i
N#Cc1c(N)[nH]c2ccc(Sc3ccccc3)cc12,i,i,i,60.7
Cc1ccc(C)c(S(=O)(=O)N2CCCCC2CCNC(=O)C(=O)NCc2ccccn2)c1 (stereo unspecified),i,i,i,i
CCOC(=O)c1c(C)nc(C(Cl)(Cl)Cl)nc1N,i,-36.6,i,i
CCCC#Cc1cnc2c(c1)C(=O)N([C@@H](C)CO)C[C@@H](C)[C@@H](CN(C)C(=O)c1cnccn1)O2,i,i,i,i
CN(CC(=O)Nc1ccc(Cl)c(C(F)(F)F)c1)C(=O)c1ccc(S(=O)(=O)N2CCOCC2)cc1,i,i,i,55.3
SMILES,E-sel inducer,rRNA inh HTS,LGR2 antag,EWS-Fli block
COc1cccc(CNc2ccc([N+](=O)[O-])cc2Cl)c1O,nt,-50,i,i
Cc1c(C)n(CC(O)CNc2ccccc2)c2ccccc12 (stereo unspecified),nt,i,i,i
O=C(C1CC1)N1[C@H](CO)[C@@H]2c3ccccc3N(S(=O)(=O)c3ccc(F)cc3)C[C@@H]21,i,i,i,i
COCCNC(=O)[C@H]1[C@H](CO)[C@H]2Cn3c(ccc(C4=CCCCC4)c3=O)[C@@H]1N2C(=O)C1CCCC1,i,i,i,i
CC(C)(C)OC(=O)NCc1ccc(CNC(=O)c2[nH]cnc2C(=O)NCC(=O)OCc2ccccc2)cc1,nt,i,82,i
Cc1ccccc1/C=C/C(=O)c1ccc([N+](=O)[O-])o1,i,i,92.0,71.2
C[C@@H]1CN([C@@H](C)CO)C(=O)c2cccc(NC(=O)Nc3ccc(C(F)(F)F)cc3)c2O[C@@H]1CN(C)C(=O)Nc1cccc2ccccc12,i,i,67.3,i
CCC(=O)N1CCCCN2[C@@H](CO)[C@H](c3ccc(C#Cc4ccccc4)cc3)[C@@H]2C1,i,i,i,i
Cc1[nH]c2ccccc2c1/C=N/NC(=O)Nc1ccccc1,nt,-20,i,i
COc1ccccc1N(CC(=O)NCCSCc1ccccc1)S(=O)(=O)c1ccc(C)cc1,nt,i,i,i
Cc1csc(N=Nc2ccc(N(C)C)cc2)[n+]1[O-],i,i,74.8,i
CCN1/C(=C/c2ccc3cc(C)cc(C)c3[n+]2CC)Sc2cc(C)ccc21,nt,i,82.1,75.7
O=C(NCC1CCN(C(=O)C(=O)c2cc3ccccc3o2)CC1)c1ccc2c(c1)OCCCO2,i,-16.5,i,i
Cc1cc(C(=O)N2CCC(Cc3ccccc3)CC2)ccc1[N+](=O)[O-],nt,-31,i,i
C[C@@H]1CN([C@@H](C)CO)C(=O)Cc2cc(NC(=O)Cn3cnnn3)ccc2O[C@H]1CN(C)C(=O)Nc1ccc(F)cc1,86.0,i,i,i
Cc1n(Cc2ccccc2)c2cc([N+](=O)[O-])ccc2[n+]1Cc1ccccc1,nt,i,i,i
COc1cccc(N2CCN(CC(=O)NC(C)c3ccccc3)CC2)c1 (stereo unspecified),nt,i,i,i
CCC(CO)Oc1cc(NC(=O)c2cccc(Cl)c2)c2ncn(C(C)C)c2c1 (stereo unspecified),i,i,i,i
CN(C)S(=O)(=O)N1CCN(c2ccccc2)CC1,nt,i,i,i
Cc1ccccc1S(=O)(=O)N1[C@H](C#N)[C@@H](c2ccc(C#CC3CCCCC3)cc2)[C@@H]1CO,i,i,i,i
CCOC(=O)c1nc(N)c(C(=O)OCC)[nH]1,nt,nt,i,nt
Cc1nc(N2C(=O)C(=O)/C(=C(/O)c3ccccc3)C2c2ccco2)sc1C (stereo unspecified),nt,nt,i,nt
Cc1ccc(C)c(OCC(=O)Nc2ccccc2N2CCCC2)c1,i,i,i,i
COc1ccc2c3c(n(C)c2c1)[C@@H](CO)N(C(=O)Nc1ccc(F)cc1)CC31CCN(Cc2cccnc2)CC1,i,i,i,i
COc1ccccc1NC(=O)N1C[C@@H]2N[C@H](C1)C2c1ccc(-c2cccc(C#N)c2)cc1 (stereo partly specified),i,i,i,53!
COc1cc2c(cc1OC)C(c1cc(Br)ccc1F)N(C(=O)CCl)CC2 (stereo unspecified),i,i,i,58
CC(=O)Nc1ccc(S(=O)(=O)N(CC(=O)Nc2cc(C)on2)Cc2ccc(F)cc2)cc1,i,-24,i,i
COc1ccc(-n2nc(C#N)c(Cl)cc2=O)cc1,i,-43,105,53
COc1cccc(NC(=O)N[C@H]2CC[C@@H](CC(=O)Nc3ccccc3)O[C@H]2CO)c1,i,i,i,i
